Only some compounds are listed: those with a hit (about 5.8% of all), similar ones and a draw of the others.
IDH1 mut inh = IDH1 R132H (human) inhibition | O75874 | IDH1 R132H reductase, diaphorase/resazurin fluorescence, 60 min | inhibition, % at 10 µM | actives 0.18% (n = 70,000) | AID 624101; in the data active means inhibition above about 34%; inconclusive means no clear call, values can overlap the other calls; inactive means below about 11%;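 further: 0% = DMSO and 100% = no enzyme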
T cruzi growth-1 = blocks T. cruzi growth in NIH3T3 culture; T. cruzi beta-gal in NIH3T3, GalScreen luminescence, 90 h; inhibition, % at 8.34 µM; actives 5.9% (n = 77,000);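 active means mean inhibition above about 93%, with at least 55% of replicates each passing it, limit read from the data, passing the limit was not always enough; inconclusive means only one of those two conditions holds; inactive means neither condition holds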
KDM4C inh = KDM4C (human) demethylase inhibition; AID 720574; Q9H3R0; actives 0.15% (n = 96,000); GST-KDM4C 2-372, H3K9me3 peptide, LANCE TR-FRET; inhibition, % at 12.5 µM;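 active means mean replicate inhibition above about 25%, with at least 55% of replicates also reaching it, limit read from the data, passing the limit was not always enough; inconclusive means only one of those two conditions met; inactive means neither condition met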
Target sequence (Q9H3R0 2-372 limits assumed): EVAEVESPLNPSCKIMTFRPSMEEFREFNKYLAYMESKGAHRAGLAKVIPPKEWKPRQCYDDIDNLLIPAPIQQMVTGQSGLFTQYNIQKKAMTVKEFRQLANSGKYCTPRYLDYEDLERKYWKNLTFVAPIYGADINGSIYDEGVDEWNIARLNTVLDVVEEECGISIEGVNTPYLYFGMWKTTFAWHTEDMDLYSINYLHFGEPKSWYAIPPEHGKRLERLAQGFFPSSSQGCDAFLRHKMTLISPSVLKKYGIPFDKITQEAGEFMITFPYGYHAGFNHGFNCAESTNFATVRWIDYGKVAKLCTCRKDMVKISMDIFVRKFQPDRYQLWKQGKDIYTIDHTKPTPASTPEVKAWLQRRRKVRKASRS
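Material: GST-tagged GASC-1 (JMJD2C) catalytic fragment, aa 2-372 / Quantity: enzyme final amount 10 nM / Medium: HEPES buffer, pH 7.5, plus ascorbate / Doses: one test concentration per compound / Incubation: 30 min reaction, 60 min detection, RT / Measured by: LANCE TR-FRET / Read-out: inhibition from TR-FRET ratio decrease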
Pf Dd2 inh = inhibitors of Plasmodium falciparum Dd2 growth; P. falciparum Dd2 growth, SYBR Green, 72 h; stronger effect = lower value; activity change, % at 10 µM; actives 2.3% (n = 94,000); AID 1159554; in the data active means activity change below about -80%; inconclusive means no clear call, values can overlap the other calls
T cruzi growth-2 = inhibitors of T. cruzi proliferation; inhibition, % at 8.35 µM; T. cruzi beta-gal in NIH3T3, GalScreen luminescence, 90 h; actives 72% (n = 5,600); shares compounds with T cruzi growth-1; AID 651739;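 active means mean replicate inhibition above about 95% and at least 55% of replicates individually reaching it, limit read from the data; inconclusive means only one of the two criteria is met; inactive means neither criterion is met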
T cruzi growth-3 = blocks T. cruzi growth in NIH3T3 host cells; shares compounds with T cruzi growth-1; T. cruzi beta-gal in NIH3T3, GalScreen luminescence, 90 h; inhibition, % at 2.09 µM; actives 21% (n = 5,600); AID 651740;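 active means mean inhibition above about 95%, with at least 55% of replicates also reaching it, limit read from the data; inconclusive means meets just one of the two conditions; inactive means meets neither condition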;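 further: plate controls were neutral control median for no effect and positive control median for full effect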
NIH3T3 tox = NIH/3T3 (mouse) viability loss; shares compounds with T cruzi growth-1; NIH/3T3 viability, CellTiter-Glo ATP luminescence, 90 h; cytotoxicity (signal decrease), % at 8.35 µM; actives 14% (n = 5,600); AID 651742;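 active means mean signal decrease across replicates above about 35% based on untreated-well scatter, with enough replicates individually passing, limit read from the data; inconclusive means no rule stated though some were filed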;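 further: 0% = median of neutral control wells and 100% = median of positive control wells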
3T3 cytotox 2 = cytotoxicity in mouse NIH/3T3 fibroblasts; AID 651744; NIH/3T3 viability, CellTiter-Glo ATP luminescence, 90 h; actives 56% (n = 5,600); inhibition, % at 24.9 µM; shares compounds with T cruzi growth-1;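 active means mean loss of cell viability signal at or above a set limit, and enough replicates individually reaching it; inconclusive means meets only the mean limit or only the replicate share; inactive means meets neither condition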;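 further: 0% = median of neutral control wells and 100% = median of positive control wells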
* marks the source's active call; other numbers are inactive results.

`COc1cccc(CN2CCCCN3[C@H](CO)[C@H](c4ccc(-c5cccc(C#N)c5)cc4)[C@@H]3C2)c1` gave T cruzi growth-1 111*, KDM4C inh -3, Pf Dd2 inh -64, T cruzi growth-2 108*, T cruzi growth-3 101*, NIH3T3 tox 11 and 3T3 cytotox 2 102*.
For CC(C)NC(=O)N1CCCCN2[C@H](CO)[C@@H](c3ccc(C#Cc4ccccc4)cc3)[C@H]2C1 the results were T cruzi growth-1 103*, KDM4C inh -2, Pf Dd2 inh -2, T cruzi growth-2 101*, T cruzi growth-3 72, NIH3T3 tox 23 and 3T3 cytotox 2 102*.
For CC(=O)N1CCCCN2[C@H](C1)[C@H](c1ccc(-c3ccc(F)cc3)cc1)[C@@H]2CO the results were T cruzi growth-1 41, KDM4C inh 1 and Pf Dd2 inh -1.
C[C@H](CO)N1C[C@H](C)[C@H](CN(C)Cc2ccc(-c3ccccc3)cc2)Oc2ccc(NC(=O)NC3CCCCC3)cc2C1=O was read as IDH1 mut inh -1, T cruzi growth-1 111*, KDM4C inh -2, Pf Dd2 inh 13, T cruzi growth-2 104*, T cruzi growth-3 19, NIH3T3 tox 13 and 3T3 cytotox 2 47*.
Screening C[C@@H]1CCCCO[C@H](CN(C)S(=O)(=O)c2ccccc2)[C@H](C)CN([C@@H](C)CO)C(=O)c2cc(NC(=O)Nc3ccccc3)ccc2O1 returned IDH1 mut inh 0, T cruzi growth-1 51, KDM4C inh 0 and Pf Dd2 inh -41.
Cc1ccc(S(=O)(=O)Nc2ccc3c(c2)C(=O)N([C@@H](C)CO)C[C@@H](C)[C@H](CN(C)C(=O)NC2CCCCC2)OCCCC[C@H](C)O3)cc1 was read as T cruzi growth-1 114*, KDM4C inh -3, Pf Dd2 inh -51, T cruzi growth-2 92, T cruzi growth-3 -32, NIH3T3 tox -20 and 3T3 cytotox 2 -16.
`C[C@H]1CN([C@@H](C)CO)C(=O)c2cc(C#CCc3ccccc3)cnc2O[C@@H]1CN(C)C(=O)C1CCCCC1` gave T cruzi growth-1 inconclusive, KDM4C inh 1, Pf Dd2 inh -83*, T cruzi growth-2 96*, T cruzi growth-3 55, NIH3T3 tox -10 and 3T3 cytotox 2 97*.
For COc1ccc(NC(=O)N(C)C[C@H]2Oc3cc(-c4ccc(C)cc4)ccc3S(=O)(=O)N([C@@H](C)CO)C[C@H]2C)cc1 the results were IDH1 mut inh -1, T cruzi growth-1 106*, KDM4C inh -1, Pf Dd2 inh -75, T cruzi growth-2 108*, T cruzi growth-3 70, NIH3T3 tox -19 and 3T3 cytotox 2 13.
Cc1ccc(S(=O)(=O)N(C)C[C@@H]2OCCCC[C@@H](C)Oc3ccc(NC(=O)C4CCCCC4)cc3C(=O)N([C@@H](C)CO)C[C@@H]2C)cc1 was read as IDH1 mut inh -3, T cruzi growth-1 71, KDM4C inh -2 and Pf Dd2 inh -79.
Cc1cc(C)nc(NS(=O)(=O)c2ccc(-n3c(-c4ccc5ccccc5n4)n[nH]c3=S)cc2)n1 was read as IDH1 mut inh 2.
`CN(C)C(=O)c1cccc(-c2ccc([C@H]3[C@@H](CO)N4CCCCN(C(=O)C5CCCC5)C[C@@H]34)cc2)c1` gave T cruzi growth-1 102*, Pf Dd2 inh -5, T cruzi growth-2 103*, T cruzi growth-3 98*, NIH3T3 tox -23 and 3T3 cytotox 2 -26.
CCC(=O)N1CCCCN2[C@@H](CO)[C@@H](c3ccc(-c4cccnc4)cc3)[C@@H]2C1 was read as T cruzi growth-1 96*, KDM4C inh 0, Pf Dd2 inh 8, T cruzi growth-2 90, T cruzi growth-3 86, NIH3T3 tox -7 and 3T3 cytotox 2 -24.
Screening N#C[C@H]1[C@@H](c2ccc(C3=CCCCC3)cc2)[C@@H](CO)N1C(=O)NC1CCCC1 returned KDM4C inh 3 and Pf Dd2 inh -41.
CN(C)CC(=O)N1CC[C@@H]2[C@H](CO)Nc3ccc(-c4ccc(C(=O)N(C)C)cc4)cc3[C@@H]21 was read as T cruzi growth-1 60, KDM4C inh 0 and Pf Dd2 inh 7.
For N#Cc1cccc(-c2ccc3c(c2)[C@H]2[C@H](CCN2Cc2ccc4c(c2)OCO4)[C@H](CO)N3)c1 the results were T cruzi growth-1 46, KDM4C inh 0 and Pf Dd2 inh -71.
For O=C(C1CCC1)N1CCCCN2[C@H](CO)[C@@H](c3ccc(C#CC4CCCC4)cc3)[C@H]2C1 the results were T cruzi growth-1 inconclusive, Pf Dd2 inh -52, T cruzi growth-2 87, T cruzi growth-3 39, NIH3T3 tox 12 and 3T3 cytotox 2 104*.
`Cc1cccc(-c2ccc([C@H]3[C@H](CO)N4CCCCN(Cc5cncnc5)C[C@@H]34)cc2)c1` gave T cruzi growth-1 103*, KDM4C inh 0, Pf Dd2 inh 7, T cruzi growth-2 100*, T cruzi growth-3 75, NIH3T3 tox 9 and 3T3 cytotox 2 11.
Screening C[C@@H]1CN([C@H](C)CO)C(=O)c2cc(NC(=O)Nc3ccc(C(F)(F)F)cc3)ccc2O[C@@H](C)CCCCO[C@@H]1CN(C)Cc1ccc2c(c1)OCO2 returned T cruzi growth-1 inconclusive, KDM4C inh 1, Pf Dd2 inh -60, T cruzi growth-2 94, T cruzi growth-3 120*, NIH3T3 tox inconclusive and 3T3 cytotox 2 102*.
Screening CCCN(C)C[C@@H]1Oc2cc(C#CC(C)C)ccc2S(=O)(=O)N([C@@H](C)CO)C[C@H]1C returned IDH1 mut inh -1, T cruzi growth-1 102*, KDM4C inh 0, Pf Dd2 inh -48, T cruzi growth-2 111*, T cruzi growth-3 91, NIH3T3 tox 10 and 3T3 cytotox 2 104*.
Screening COc1cccc(-c2ccc([C@H]3[C@@H](CO)N4CCCCN(C(=O)c5ccc6c(c5)OCO6)C[C@@H]34)cc2)c1 returned T cruzi growth-1 95, KDM4C inh -1 and Pf Dd2 inh 25.

Screens as filed in PubChem.
